In brackets after ≈: the same amount, converted by molar mass.
Assays:
Bacteroides fragilis [1] = assay: Antimicrobial activity against Bacteroides fragilis after 48 hrs by agar dilution method; type: functional
Summary of the method: (§1)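 MICs on clinical anaerobe isolates by the CLSI agar dilution method. Inoculum of 10^5 CFU applied with a Steers replicator. Plates incubated 48 h at 37°C in an anaerobic chamber.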

Bacteroides caccae [2] = assay: Antimicrobial activity against Bacteroides caccae after 48 hrs by agar dilution method; type: functional; summary of the method: as §1
[3] = test system: Parabacteroides distasonis; assay: Antimicrobial activity against Bacteroides distasonis after 48 hrs by agar dilution method; type: functional; summary of the method: as §1
Phocaeicola vulgatus [4] = assay: Antimicrobial activity against Bacteroides vulgatus after 48 hrs by agar dilution method; type: functional; summary of the method: as §1
Bacteroides fragilis [5] = assay: Antimicrobial activity against Bacteroides fragilis assessed as percent susceptible isolates after 48 hrs by agar dilution method; type: functional
Bacteroides caccae [6] = assay: Antimicrobial activity against Bacteroides caccae assessed as percent susceptible isolates after 48 hrs by agar dilution method; type: functional
Bacteroides caccae [7] = assay: Antimicrobial activity against Bacteroides caccae assessed as percent resistant isolates after 48 hrs by agar dilution method; type: functional
Summary of the method: (§2)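 CLSI agar dilution on recent Korean clinical anaerobe isolates. Inoculum 10^5 CFU per spot by replicator. Plates incubated in an anaerobic chamber at 37°C for 48 h. For piperacillin plus tazobactam, tazobactam was held constant at 4 μg/ml. Resistance and susceptibility rates derived from MICs.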

[8] = test system: Parabacteroides distasonis; assay: Antimicrobial activity against Bacteroides distasonis assessed as percent susceptible isolates after 48 hrs by agar dilution method; type: functional
[9] = test system: Parabacteroides distasonis; assay: Antimicrobial activity against Bacteroides distasonis assessed as percent resistant isolates after 48 hrs by agar dilution method; type: functional; summary of the method: as §2
Phocaeicola vulgatus [10] = assay: Antimicrobial activity against Bacteroides vulgatus assessed as percent susceptible isolates after 48 hrs by agar dilution method; type: functional
Phocaeicola vulgatus [11] = assay: Antimicrobial activity against Bacteroides vulgatus assessed as percent resistant isolates after 48 hrs by agar dilution method; type: functional; summary of the method: as §2
Bacteroides ovatus = assay: Antimicrobial activity against Bacteroides ovatus assessed as percent resistant isolates after 48 hrs by agar dilution method; type: functional; summary of the method: as §2
Prevotella intermedia [12] = assay: Antimicrobial activity against Prevotella intermedia after 48 hrs by agar dilution method; type: functional
Summary of the method: (§3)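 CLSI agar dilution (M11-A7); inoculum 10^5 CFU applied by replicator; plates incubated anaerobically 48 h at 37°C. For piperacillin-tazobactam, tazobactam held constant at 4 μg/ml.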

Prevotella bivia = assay: Antimicrobial activity against Prevotella bivia after 48 hrs by agar dilution method; type: functional; summary of the method: as §3
Prevotella intermedia [13] = assay: Antimicrobial activity against Prevotella intermedia assessed as percent resistant isolates after 48 hrs by agar dilution method; type: functional; summary of the method: as §2
Prevotella buccae [14] = assay: Antimicrobial activity against Prevotella buccae assessed as percent susceptible isolates after 48 hrs by agar dilution method; type: functional, Segatella buccae; summary of the method: as §3
Prevotella buccae [15] = assay: Antimicrobial activity against Prevotella buccae assessed as percent resistant isolates after 48 hrs by agar dilution method; type: functional, Segatella buccae; summary of the method: as §2
Hoylesella oralis [16] = assay: Antimicrobial activity against Prevotella oralis assessed as percent susceptible isolates after 48 hrs by agar dilution method; type: functional
Summary of the method: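 CLSI agar dilution MIC testing of clinical isolates. 10^5 CFU spotted by replicator, plates incubated 48 h at 37°C in an anaerobic chamber. Susceptibility rates derived from the MICs.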

Hoylesella oralis [17] = assay: Antimicrobial activity against Prevotella oralis assessed as percent resistant isolates after 48 hrs by agar dilution method; type: functional; summary of the method: as §2
Fusobacterium necrogenes = assay: Antimicrobial activity against Fusobacterium necrogenes after 48 hrs by agar dilution method; type: functional; summary of the method: as §3
Fusobacterium nucleatum = assay: Antimicrobial activity against Fusobacterium nucleatum after 48 hrs by agar dilution method; type: functional; summary of the method: as §3
[18] = test system: Peptostreptococcus anaerobius; assay: Antimicrobial activity against Peptostreptococcus anaerobius after 48 hrs by agar dilution method; type: functional; summary of the method: as §3
Parvimonas micra = assay: Antimicrobial activity against Peptostreptococcus micros after 48 hrs by agar dilution method; type: functional; summary of the method: as §3
[19] = test system: Peptostreptococcus anaerobius; assay: Antimicrobial activity against Peptostreptococcus anaerobius assessed as percent susceptible isolates after 48 hrs by agar dilution method; type: functional; summary of the method: as §2
Anaerococcus prevotii [20] = assay: Antimicrobial activity against Anaerococcus prevotii after 48 hrs by agar dilution method; type: functional; summary of the method: as §1
Anaerococcus prevotii [21] = assay: Antimicrobial activity against Anaerococcus prevotii assessed as percent susceptible isolates after 48 hrs by agar dilution method; type: functional
Anaerococcus prevotii [22] = assay: Antimicrobial activity against Anaerococcus prevotii assessed as percent resistant isolates after 48 hrs by agar dilution method; type: functional; summary of the method: as §2
[23] = test system: Peptoniphilus asaccharolyticus; assay: Antimicrobial activity against Peptoniphilus asaccharolyticus assessed as percent susceptible isolates after 48 hrs by agar dilution method; type: functional; summary of the method: as §3
Finegoldia magna [24] = assay: Antimicrobial activity against Finegoldia magna after 48 hrs by agar dilution method; type: functional; summary of the method: as §3
Finegoldia magna [25] = assay: Antimicrobial activity against Finegoldia magna assessed as percent susceptible isolates after 48 hrs by agar dilution method; type: functional; summary of the method: as §3
Finegoldia magna [26] = assay: Antimicrobial activity against Finegoldia magna assessed as percent resistant isolates after 48 hrs by agar dilution method; type: functional; summary of the method: as §2
Clostridioides difficile [27] = assay: Antimicrobial activity against Clostridium difficile assessed as percent susceptible isolates after 48 hrs by agar dilution method; type: functional
Clostridioides difficile [28] = assay: Antimicrobial activity against Clostridium difficile assessed as percent resistant isolates after 48 hrs by agar dilution method; type: functional
Schaalia odontolytica [29] = assay: Antimicrobial activity against Actinomyces odontolyticus after 48 hrs by agar dilution method; type: functional; summary of the method: as §1
Schaalia odontolytica [30] = assay: Antimicrobial activity against Actinomyces odontolyticus assessed as percent resistant isolates after 48 hrs by agar dilution method; type: functional; summary of the method: as §2
Actinomyces israelii [31] = assay: Antimicrobial activity against Actinomyces israelii after 48 hrs by agar dilution method; type: functional; summary of the method: as §1
Actinomyces israelii [32] = assay: Antimicrobial activity against Actinomyces israelii assessed as percent resistant isolates after 48 hrs by agar dilution method; type: functional; summary of the method: as §2
Schaalia meyeri = assay: Antimicrobial activity against Actinomyces meyeri after 48 hrs by agar dilution method; type: functional; summary of the method: as §1
Actinomyces naeslundii [33] = assay: Antimicrobial activity against Actinomyces naeslundii after 48 hrs by agar dilution method; type: functional; summary of the method: as §1
Actinomyces naeslundii [34] = assay: Antimicrobial activity against Actinomyces naeslundii assessed as percent resistant isolates after 48 hrs by agar dilution method; type: functional; summary of the method: as §2
[35] = test system: Bifidobacterium adolescentis; assay: Antimicrobial activity against Bifidobacterium adolescentis after 48 hrs by agar dilution method; type: functional; summary of the method: as §1
[36] = test system: Bifidobacterium adolescentis; assay: Antimicrobial activity against Bifidobacterium adolescentis assessed as percent susceptible isolates after 48 hrs by agar dilution method; type: functional
[37] = test system: Bifidobacterium adolescentis; assay: Antimicrobial activity against Bifidobacterium adolescentis assessed as percent resistant isolates after 48 hrs by agar dilution method; type: functional; summary of the method: as §2
Bifidobacterium sp. [38] = assay: Antimicrobial activity against Bifidobacterium sp. after 48 hrs by agar dilution method; type: functional; summary of the method: as §1
Bifidobacterium sp. [39] = assay: Antimicrobial activity against Bifidobacterium sp. assessed as percent susceptible isolates after 48 hrs by agar dilution method; type: functional; summary of the method: as §3
Bifidobacterium sp. [40] = assay: Antimicrobial activity against Bifidobacterium sp. assessed as percent resistant isolates after 48 hrs by agar dilution method; type: functional; summary of the method: as §2
Eubacterium sp. [41] = assay: Antimicrobial activity against Eubacterium sp. assessed as percent susceptible isolates after 48 hrs by agar dilution method; type: functional; summary of the method: as §3
Eubacterium sp. [42] = assay: Antimicrobial activity against Eubacterium sp. assessed as percent resistant isolates after 48 hrs by agar dilution method; type: functional; summary of the method: as §2

C[C@@H](O)[C@H]1C(=O)N2C(C(=O)O)=C(S[C@@H]3CN[C@H](C(=O)N(C)C)C3)[C@H](C)[C@H]12 [MEROPENEM]
MIC50 (Bacteroides fragilis [1]): 0.125 µg/mL (≈ 0.326 µM) | MIC90 (Bacteroides fragilis [1]): 4 µg/mL (≈ 10.4 µM) | MIC50 (Bacteroides caccae [2]): 0.25 µg/mL (≈ 0.652 µM) | MIC90 (Bacteroides caccae [2]): 2 µg/mL (≈ 5.22 µM) | MIC50 [3]: 0.25 µg/mL (≈ 0.652 µM) | MIC90 [3]: 2 µg/mL (≈ 5.22 µM) | MIC50 (Phocaeicola vulgatus [4]): 0.25 µg/mL (≈ 0.652 µM) | MIC90 (Phocaeicola vulgatus [4]): 2 µg/mL (≈ 5.22 µM) | Activity (Bacteroides fragilis [5]): 92% | Activity (Bacteroides caccae [6]): 98% | Activity (Bacteroides caccae [7]): 0% | Activity [8]: 98% | Activity [9]: 0% | Activity (Phocaeicola vulgatus [10]): 98% | Activity (Phocaeicola vulgatus [11]): 0% | Activity (Bacteroides ovatus): 0% | MIC50 (Prevotella intermedia [12]): 0.06 µg/mL (≈ 0.156 µM) | MIC90 (Prevotella intermedia [12]): 0.06 µg/mL (≈ 0.156 µM) | MIC50 (Prevotella bivia): 0.125 µg/mL (≈ 0.326 µM) | MIC90 (Prevotella bivia): 0.5 µg/mL (≈ 1.3 µM) | Activity (Prevotella intermedia [13]): 0% | Activity (Prevotella buccae [14]): 100% | Activity (Prevotella buccae [15]): 0% | Activity (Hoylesella oralis [16]): 100% | Activity (Hoylesella oralis [17]): 0% | MIC (Fusobacterium necrogenes): 0.008 µg/mL (≈ 0.0209 µM) | MIC (Fusobacterium nucleatum): 0.008 µg/mL (≈ 0.0209 µM) | MIC [18]: 0.01 µg/mL (≈ 0.0261 µM) | MIC50 [18]: 0.25 µg/mL (≈ 0.652 µM) | MIC90 [18]: 4 µg/mL (≈ 10.4 µM) | MIC (Parvimonas micra): 0.01 µg/mL (≈ 0.0261 µM) | MIC50 (Parvimonas micra): 0.25 µg/mL (≈ 0.652 µM) | MIC90 (Parvimonas micra): 4 µg/mL (≈ 10.4 µM) | Activity [19]: 100% | MIC50 (Anaerococcus prevotii [20]): 0.06 µg/mL (≈ 0.156 µM) | MIC90 (Anaerococcus prevotii [20]): 0.125 µg/mL (≈ 0.326 µM) | Activity (Anaerococcus prevotii [21]): 100% | Activity (Anaerococcus prevotii [22]): 0% | Activity [23]: 100% | MIC50 (Finegoldia magna [24]): 0.06 µg/mL (≈ 0.156 µM) | MIC90 (Finegoldia magna [24]): 0.125 µg/mL (≈ 0.326 µM) | Activity (Finegoldia magna [25]): 100% | Activity (Finegoldia magna [26]): 0% | Activity (Clostridioides difficile [27]): 100% | Activity (Clostridioides difficile [28]): 0% | MIC50 (Schaalia odontolytica [29]): 0.125 µg/mL (≈ 0.326 µM) | MIC90 (Schaalia odontolytica [29]): 2 µg/mL (≈ 5.22 µM) | Activity (Schaalia odontolytica [30]): 8% | MIC50 (Actinomyces israelii [31]): 0.125 µg/mL (≈ 0.326 µM) | MIC90 (Actinomyces israelii [31]): 2 µg/mL (≈ 5.22 µM) | Activity (Actinomyces israelii [32]): 8% | MIC50 (Schaalia meyeri): 0.125 µg/mL (≈ 0.326 µM) | MIC90 (Schaalia meyeri): 2 µg/mL (≈ 5.22 µM) | MIC50 (Actinomyces naeslundii [33]): 0.125 µg/mL (≈ 0.326 µM) | MIC90 (Actinomyces naeslundii [33]): 2 µg/mL (≈ 5.22 µM) | Activity (Actinomyces naeslundii [34]): 8% | MIC50 [35]: 0.125 µg/mL (≈ 0.326 µM) | MIC90 [35]: 2 µg/mL (≈ 5.22 µM) | Activity [36]: 92% | Activity [37]: 0% | MIC50 (Bifidobacterium sp. [38]): 0.125 µg/mL (≈ 0.326 µM) | MIC90 (Bifidobacterium sp. [38]): 2 µg/mL (≈ 5.22 µM) | Activity (Bifidobacterium sp. [39]): 92% | Activity (Bifidobacterium sp. [40]): 8% | Activity (Eubacterium sp. [41]): 92% | Activity (Eubacterium sp. [42]): 8%

Source: ChEMBL document CHEMBL1671716, “Antimicrobial susceptibility patterns for recent clinical isolates of anaerobic bacteria in South Korea” (2010)
